Laboratory results reported in publication PMC4855511 (Clinical chemistry, 2011).
Values belong to the substance of their own block, whether it stands above or below them.

Columns and labels:
[1] = cited from earlier work
[2] = in vivo, ref [27], [28]; cited from earlier work
GC-A = conditions: ref [15], cited from earlier work
[3] = Proteolytic inactivation by human kidney membranes with GC-A receptor bioassay; type: in vitro ADME
human GC-A [4] = molecular target: T1, human GC-A (Homo sapiens, UniProt P16066); test: Cellular cGMP elevation in HEK293 cells stably expressing human GC-A; type: cell-based
T1 sequence (P16066 33-1061): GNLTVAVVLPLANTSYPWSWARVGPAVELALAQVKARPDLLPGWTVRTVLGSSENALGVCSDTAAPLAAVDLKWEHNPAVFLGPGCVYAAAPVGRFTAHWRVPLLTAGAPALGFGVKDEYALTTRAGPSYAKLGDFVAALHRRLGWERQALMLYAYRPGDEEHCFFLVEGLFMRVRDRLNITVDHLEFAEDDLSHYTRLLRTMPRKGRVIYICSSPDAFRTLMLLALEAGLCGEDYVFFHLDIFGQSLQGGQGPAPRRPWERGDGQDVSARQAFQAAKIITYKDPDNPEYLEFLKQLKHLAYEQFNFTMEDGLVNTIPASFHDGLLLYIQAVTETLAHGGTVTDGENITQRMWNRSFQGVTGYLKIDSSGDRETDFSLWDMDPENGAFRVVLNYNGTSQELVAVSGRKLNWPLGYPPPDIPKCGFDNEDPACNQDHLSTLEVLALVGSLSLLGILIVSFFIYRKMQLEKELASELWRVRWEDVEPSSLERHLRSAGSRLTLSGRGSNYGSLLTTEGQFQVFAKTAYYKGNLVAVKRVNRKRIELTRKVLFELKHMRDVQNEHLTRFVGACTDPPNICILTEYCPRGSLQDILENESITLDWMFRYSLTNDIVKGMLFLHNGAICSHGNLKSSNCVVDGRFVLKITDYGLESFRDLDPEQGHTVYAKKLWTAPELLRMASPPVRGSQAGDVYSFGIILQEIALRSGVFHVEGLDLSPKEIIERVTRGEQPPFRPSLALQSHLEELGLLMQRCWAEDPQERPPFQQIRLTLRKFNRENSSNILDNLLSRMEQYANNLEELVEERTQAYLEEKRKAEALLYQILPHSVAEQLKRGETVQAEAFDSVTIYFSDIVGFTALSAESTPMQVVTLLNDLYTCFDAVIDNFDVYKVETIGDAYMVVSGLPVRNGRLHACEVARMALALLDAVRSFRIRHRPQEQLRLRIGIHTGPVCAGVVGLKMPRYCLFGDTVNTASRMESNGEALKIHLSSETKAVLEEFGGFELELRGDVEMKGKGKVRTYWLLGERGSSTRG
How it was run: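 HEK293 cells stably expressing human GC-A, held serum-free 4–12 h to 75%–90% confluence. Preincubated 10 min at 37 °C in DMEM with 1 mmol/L IBMX and 25 mmol/L HEPES pH 7.4, then exposed 3 min to increasing peptide in the same medium. Stopped with ice-cold 80% ethanol; dried supernatant assayed for cGMP by RIA. Triplicates in 3 separate assays; EC50 with 95% CI.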

human GC-A [5] = molecular target: T1, human GC-A; test: Whole-cell 125I-ANP competition binding, 293-GC-A cells; conditions: IC50 proBNP1–108 / IC50 BNP1–32
How it was run: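 293-GC-A cells on poly-d-lysine, at 75%–90% confluence, held 1–2 h at 37 °C in DMEM with 0.2% BSA. Incubated 1 h at 4 °C with ¹²⁵I-ANP in 1% BSA binding medium, with or without increasing unlabeled peptide. Washed twice with ice-cold PBS, lysed in 1 mol/L NaOH, γ-counted. B/Bo plotted against log competitor to give IC50. Triplicates in 3 experiments.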

Substance: B-type natriuretic peptide [BNP, reference compound]
- Half-life in rats ([1]; rat, in vivo): 1 min
- Half-life in humans [2]: 20 min

Substance: glycosylated proBNP1–108: glycosylated version of human proBNP1–108 studied in cited literature
- Half-life in rats compared with nonglycosylated proBNP1–108 ([1]; result in words, ref [26]): longer half-life
- Potency on activation of GC-A, glycosylated versus nonglycosylated (GC-A; result in words): no significant difference

- Fold greater EC50 than BNP1–32 on GC-A (human GC-A [4]; EC50 proBNP1–108 / EC50 BNP1–32): approximately 13 fold
- Maximal stimulation of GC-A (human GC-A [4]; result in words): near-maximum activities
- Fold higher IC50 than BNP1–32 on GC-A (human GC-A [5]): approximately 35 fold
Substance: proBNP1–108: recombinant human 108-residue BNP prohormone with N-terminal His6-tag and rTEV site, expressed in E. coli
- Fold longer half time for degradation by human kidney membranes than BNP1–32 [3]: 2.7 fold
- Fold longer time for complete inactivation than BNP1–32 [3]: 6 fold
- Fold reduced potency compared with BNP1–32 (GC-A; cGMP in human endothelial and vascular smooth muscle cells): 6- to 8 fold
